In brackets after ≈: the same amount, converted by molar mass. Activity calls are given as the source filed them. The calls are words filed in the database; no cut-off is given here.
Assays:
Type in all cases: functional
[1] = Antifungal activity against Candida viswanathii NBRC10321 at 400 ug/ml after 24 hrs by twofold serial dilution method
Method in brief: (§1)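 Compounds were first screened at a single concentration of 400 against each fungus. MIC values were then determined only for selected compounds.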

[2] = test system: Saccharomyces cerevisiae; experiment: Antifungal activity against Saccharomyces cerevisiae X2180-1A after 24 hrs by twofold serial dilution method; method in brief: as §1
[3] = test system: Aspergillus oryzae; experiment: Antifungal activity against Aspergillus oryzae 1-Murasaki-1 after 24 hrs by twofold serial dilution method; settings: 1-Murasaki-1, 24 h; method in brief: as §1

| MIC [2] [µg/mL] | MIC [3] [µg/mL] | SMILES | Activity [1] |
| --- | --- | --- | --- |
| – | – | CCCCCCCCNC(=O)[C@@H]1CC(=O)N[C@H](CO)C(=O)N[C@H](Cc2ccc(O)cc2)C(=O)N[C@H](CC(N)=O)C(=O)NCC(=O)N[C@@H](CC(N)=O)C(=O)N[C@@H](CO)C(=O)N[C@@H](CC(N)=O)C(=O)N1 | inactive |
| – | – | CCCCCCCCCCCCNC(=O)[C@H](CC(=O)N[C@H](CO)C(=O)N[C@H](Cc1ccc(O)cc1)C(=O)O)NC(=O)[C@H](CC(N)=O)NC(=O)[C@H](CO)NC(=O)[C@H](CC(N)=O)NC(=O)CNC(=O)[C@H](N)CC(N)=O | inactive |
| 1 (≈ 1.08 µM) | – | C[C@@H]1[C@H](O)[C@@H](C)/C=C/C=C/C=C/C=C/C=C/C=C/C=C/[C@H](O[C@@H]2O[C@H](C)[C@@H](O)[C@H](N)[C@@H]2O)C[C@@H]2O[C@](O)(C[C@@H](O)C[C@@H](O)[C@H](O)CC[C@@H](O)C[C@@H](O)CC(=O)O[C@H]1C)C[C@H](O)[C@H]2C(=O)O [AMPHOTERICIN B] | – |
| > 400 | 200 (≈ 196 µM) | CCCCCCCCCCCCNC(=O)[C@@H]1CC(=O)N[C@H](CO)C(=O)N[C@H](Cc2ccc(O)cc2)C(=O)N[C@H](CC(N)=O)C(=O)NCC(=O)N[C@H](CC(N)=O)C(=O)N[C@H](CO)C(=O)N[C@H](CC(N)=O)C(=O)N1 | inactive |
| – | – | CCCCCCCCCCCCCCCCNC(=O)[C@H]1CC(=O)N[C@H](CO)C(=O)N[C@H](Cc2ccc(O)cc2)C(=O)N[C@H](CC(N)=O)C(=O)NCC(=O)N[C@@H](CC(N)=O)C(=O)N[C@@H](CO)C(=O)N[C@@H](CC(N)=O)C(=O)N1 | inactive |
| 400 (≈ 392 µM) | 200 (≈ 196 µM) | CCCCCCCCCCCCNC(=O)[C@H]1CC(=O)N[C@H](CO)C(=O)N[C@H](Cc2ccc(O)cc2)C(=O)N[C@H](CC(N)=O)C(=O)NCC(=O)N[C@H](CC(N)=O)C(=O)N[C@@H](CO)C(=O)N[C@H](CC(N)=O)C(=O)N1 | inactive |
| – | – | CCCCCCCCCCCCNC(=O)[C@H](CC(=O)N[C@H](CO)C(=O)N[C@H](Cc1ccc(O)cc1)C(=O)N[C@H](CC(N)=O)C(=O)O)NC(=O)[C@H](CC(N)=O)NC(=O)[C@H](CO)NC(=O)[C@H](CC(N)=O)NC(=O)CN | inactive |
| – | – | CCCCCCCCCCCCNC(=O)[C@@H]1CC(=O)N[C@H](CO)C(=O)N[C@H](Cc2ccc(O)cc2)C(=O)N[C@H](CC(N)=O)C(=O)NCC(=O)N[C@H](CC(N)=O)C(=O)N[C@@H](CO)C(=O)N[C@@H](CC(N)=O)C(=O)N1 | inactive |
| – | – | CCCCCCCCCCCCNC(=O)[C@H]1CC(=O)N[C@H](CO)C(=O)N[C@H](Cc2ccc(O)cc2)C(=O)N[C@H](CC(N)=O)C(=O)NCC(=O)N[C@H](CC(N)=O)C(=O)N[C@@H](CO)C(=O)N[C@@H](CC(N)=O)C(=O)N1 | inactive |
| – | – | CCCCCCCCCCCCNC(=O)[C@H](CC(=O)N[C@H](CO)C(=O)N[C@H](Cc1ccc(O)cc1)C(=O)N[C@H](CC(N)=O)C(=O)NCC(=O)N[C@@H](CC(N)=O)C(=O)O)NC(=O)[C@H](CC(N)=O)NC(=O)[C@@H](N)CO | inactive |
| 100 (≈ 98.1 µM) | 200 (≈ 196 µM) | CCCCCCCCCCCCNC(=O)[C@H]1CC(=O)N[C@H](CO)C(=O)N[C@H](Cc2ccc(O)cc2)C(=O)N[C@H](CC(N)=O)C(=O)NCC(=O)N[C@H](CC(N)=O)C(=O)N[C@H](CO)C(=O)N[C@H](CC(N)=O)C(=O)N1 | inactive |
| – | – | CCCCCCCCCCCCNC(=O)[C@H]1CC(=O)N[C@H](CO)C(=O)N[C@H](Cc2ccc(O)cc2)C(=O)N[C@H](CC(N)=O)C(=O)NCC(=O)N[C@@H](CC(N)=O)C(=O)N[C@H](CO)C(=O)N[C@@H](CC(N)=O)C(=O)N1 | inactive |
| 50 (≈ 49.1 µM) | 50 (≈ 49.1 µM) | CCCCCCCCCCCCNC(=O)[C@H]1CC(=O)N[C@H](CO)C(=O)N[C@H](Cc2ccc(O)cc2)C(=O)N[C@H](CC(N)=O)C(=O)NCC(=O)N[C@@H](CC(N)=O)C(=O)N[C@@H](CO)C(=O)N[C@@H](CC(N)=O)C(=O)N1 | inactive |
| 25 (≈ 24.5 µM) | 50 (≈ 49.1 µM) | CCCCCCCCCCCCNC(=O)[C@@H]1CC(=O)N[C@H](CO)C(=O)N[C@H](Cc2ccc(O)cc2)C(=O)N[C@H](CC(N)=O)C(=O)NCC(=O)N[C@@H](CC(N)=O)C(=O)N[C@@H](CO)C(=O)N[C@@H](CC(N)=O)C(=O)N1 | inactive |
| – | – | CCCCCCCCCCCCNC(=O)[C@@H]1CC(=O)N[C@H](CO)C(=O)N[C@H](Cc2ccc(O)cc2)C(=O)N[C@H](CC(N)=O)C(=O)NCC(=O)N[C@@H](CC(N)=O)C(=O)N[C@@H](CO)C(=O)N[C@H](CC(N)=O)C(=O)N1 | inactive |
| – | – | CCCCCCCCCCCCNC(=O)[C@@H]1CC(=O)N[C@H](CO)C(=O)N[C@H](Cc2ccc(O)cc2)C(=O)N[C@H](CC(N)=O)C(=O)NCC(=O)N[C@@H](CC(N)=O)C(=O)N[C@H](CO)C(=O)N[C@@H](CC(N)=O)C(=O)N1 | inactive |
| – | – | CCCCCCCCCCCCNC(=O)[C@H](CC(=O)N[C@H](CO)C(=O)N[C@H](Cc1ccc(O)cc1)C(=O)N[C@H](CC(N)=O)C(=O)NCC(=O)O)NC(=O)[C@H](CC(N)=O)NC(=O)[C@H](CO)NC(=O)[C@@H](N)CC(N)=O | inactive |
| – | – | CCCCCCCCCCCCNC(=O)[C@H](CC(=O)N[C@H](CO)C(=O)N[C@H](Cc1ccc(O)cc1)C(=O)N[C@H](CC(N)=O)C(=O)NCC(=O)N[C@@H](CC(N)=O)C(=O)N[C@@H](CO)C(=O)O)NC(=O)[C@@H](N)CC(N)=O | inactive |
| 100 (≈ 98.1 µM) | 200 (≈ 196 µM) | CCCCCCCCCCCCNC(=O)[C@H]1CC(=O)N[C@H](CO)C(=O)N[C@H](Cc2ccc(O)cc2)C(=O)N[C@H](CC(N)=O)C(=O)NCC(=O)N[C@H](CC(N)=O)C(=O)N[C@H](CO)C(=O)N[C@@H](CC(N)=O)C(=O)N1 | inactive |
| – | – | CCCCCCCCCCCCCCCCNC(=O)[C@@H]1CC(=O)N[C@H](CO)C(=O)N[C@H](Cc2ccc(O)cc2)C(=O)N[C@H](CC(N)=O)C(=O)NCC(=O)N[C@@H](CC(N)=O)C(=O)N[C@@H](CO)C(=O)N[C@@H](CC(N)=O)C(=O)N1 | inactive |
| – | – | CCCCCCCCCCCCNC(=O)[C@H](CC(=O)N[C@H](CO)C(=O)O)NC(=O)[C@H](CC(N)=O)NC(=O)[C@H](CO)NC(=O)[C@H](CC(N)=O)NC(=O)CNC(=O)[C@@H](CC(N)=O)NC(=O)[C@H](N)Cc1ccc(O)cc1 | inactive |
| > 400 | 200 (≈ 196 µM) | CCCCCCCCCCCCNC(=O)[C@H]1CC(=O)N[C@H](CO)C(=O)N[C@H](Cc2ccc(O)cc2)C(=O)N[C@H](CC(N)=O)C(=O)NCC(=O)N[C@@H](CC(N)=O)C(=O)N[C@@H](CO)C(=O)N[C@H](CC(N)=O)C(=O)N1 | inactive |
| – | – | CCCCCCCCCCCCNC(=O)[C@@H]1CC(=O)N[C@H](CO)C(=O)N[C@H](Cc2ccc(O)cc2)C(=O)N[C@H](CC(N)=O)C(=O)NCC(=O)N[C@H](CC(N)=O)C(=O)N[C@H](CO)C(=O)N[C@@H](CC(N)=O)C(=O)N1 | inactive |
| – | – | CCCCCCCCCCCCNC(=O)[C@@H]1CC(=O)N[C@H](CO)C(=O)N[C@H](Cc2ccc(O)cc2)C(=O)N[C@H](CC(N)=O)C(=O)NCC(=O)N[C@H](CC(N)=O)C(=O)N[C@@H](CO)C(=O)N[C@H](CC(N)=O)C(=O)N1 | inactive |
| 400 (≈ 392 µM) | 200 (≈ 196 µM) | CCCCCCCCCCCCNC(=O)[C@H]1CC(=O)N[C@H](CO)C(=O)N[C@H](Cc2ccc(O)cc2)C(=O)N[C@H](CC(N)=O)C(=O)NCC(=O)N[C@@H](CC(N)=O)C(=O)N[C@H](CO)C(=O)N[C@H](CC(N)=O)C(=O)N1 | inactive |
| – | – | CCCCCCCCNC(=O)[C@H]1CC(=O)N[C@H](CO)C(=O)N[C@H](Cc2ccc(O)cc2)C(=O)N[C@H](CC(N)=O)C(=O)NCC(=O)N[C@@H](CC(N)=O)C(=O)N[C@@H](CO)C(=O)N[C@@H](CC(N)=O)C(=O)N1 | inactive |
| – | – | CCCCCCCCCCCCNC(=O)[C@@H]1CC(=O)N[C@H](CO)C(=O)N[C@H](Cc2ccc(O)cc2)C(=O)N[C@H](CC(N)=O)C(=O)NCC(=O)N[C@@H](CC(N)=O)C(=O)N[C@H](CO)C(=O)N[C@H](CC(N)=O)C(=O)N1 | inactive |

From ChEMBL document CHEMBL3600309, “Structure activity relationship study of burkholdine analogues toward simple antifungal agents” (2015)
